# M1 agonist – activates the M1 muscarinic receptor; 64,000 compounds, 3% hits; CHO-M1 cells, Fluo-4 calcium fluorescence, agonist mode; hits give high values; AID 626; B-score at 10 µM;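 active means fluorescence rise, raw or as B-score row- and column-corrected plate score, outside the 99.7% band of its plate's samples, either direction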
# Hsp90 block – displaces geldanamycin probe from tumor Hsp90; P07900; NCI-N417 lysate Hsp90, Cy3B-geldanamycin FP displacement; inhibition, % at 30 µM; 64,000 compounds, 0.35% hits; AID 429;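 active means inhibition above 50%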;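 further: 0% = tracer plus lysate wells and 100% = tracer alone without lysate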
# E coli WT exp – blocks growth of wild type E. coli BW25113 | OD600 absorbance | growth inhibition, % at 100 µM | 98,000 compounds, 0.15% hits;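 active means growth inhibition above about 50% at one test dose, limit read from the data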;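 further: growth measured after 20 h incubation at 37 °C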
# BAP1 inh – inhibitors of human BAP1 deubiquitinase | Q92560 | recombinant BAP1, Ub-AMC hydrolysis fluorescence kinetic; hits give low values | calls only at 20 µM | 72,000 compounds, 0.48% hits;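 active means activity remaining at or below 50% of control, provided the compound also passes the data quality filters; inactive means the rest, including low values that fail the filters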;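 further: 100% = DMSO wells rate and 0% = substrate alone blank rate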
# M1 antagonist – antagonists of rat M1 muscarinic receptor; B-score at 10 µM; 64,000 compounds, 3.4% hits; CHO-M1 cells, Fluo-4 calcium, ACh EC80 antagonist mode; hits give low values; P08482;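 active means calcium fluorescence response, raw or row-and-column corrected B-score, differing from the plate sample mean either way at a set confidence level, mostly lower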
# Target sequence (P08482 whole entry, looked up): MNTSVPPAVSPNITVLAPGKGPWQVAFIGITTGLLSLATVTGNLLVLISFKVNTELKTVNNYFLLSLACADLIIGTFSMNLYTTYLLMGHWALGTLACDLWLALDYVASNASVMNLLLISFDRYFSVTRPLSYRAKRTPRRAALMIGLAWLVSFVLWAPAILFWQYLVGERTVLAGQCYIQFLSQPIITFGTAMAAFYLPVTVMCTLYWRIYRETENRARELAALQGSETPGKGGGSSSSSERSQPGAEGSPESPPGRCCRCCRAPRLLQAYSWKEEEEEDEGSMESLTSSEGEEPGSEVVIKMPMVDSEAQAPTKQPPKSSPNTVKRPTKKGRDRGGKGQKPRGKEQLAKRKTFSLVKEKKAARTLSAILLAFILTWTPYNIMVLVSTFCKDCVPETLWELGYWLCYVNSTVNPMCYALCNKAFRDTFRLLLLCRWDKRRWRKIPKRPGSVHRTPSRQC
# tolC growth inh – blocks growth of E. coli BW25113 tolC mutant. OD615. growth inhibition, % at 10 µM (by protocol). 65,000 compounds, 2.2% hits;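 active means growth inhibition at or above a cutoff equal to the mean over every tested compound plus 3 SD, cut at about 60% in these data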;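 further: growth measured after 20 h incubation at 37 °C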
#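 test system = E. coli BW25113 ΔtolC::kan bacteria | medium = LB with kanamycin 50 µg/mL | signal = OD at 615 nm | schedule = 37 °C, 20 h exposure | evaluation = % inhibition of E. coli growth | compound dosing = one dose of 10 µM final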
# * hit, by the source's call; i = inactive; · = no result shown; + = active, no number. Hits are enriched below; roughly 5.1% of the tested compounds scored in any of these assays.
SMILES,M1 agonist,Hsp90 block,E coli WT exp,BAP1 inh,M1 antagonist,tolC growth inh
COc1ccc(C2SCCN2C(=O)c2cc3ccccc3oc2=O)cc1OC (stereo not given),·,·,·,i,·,·
Clc1cccc(C=Cc2nc3cc4ccccc4cc3o2)c1,·,·,·,i,·,·
O=S(=O)(NC1CCCC1)c1ccc(S(=O)(=O)N(Cc2cccs2)CC2CCCO2)cc1 (stereo not given),0.12,-1,-11,i,-1.3,64*
O=C(NCc1ccccc1)c1c(O)c2cccc3c2n(c1=O)CCC3,0.084,-6,-13,i,-0.65,19
Cc1ccc2cc(C#N)c(SCC(=O)NCC3CCCO3)nc2c1 (stereo not given),-0.78,-6,2,i,0.56,7
Clc1ccc(OCc2nc(-c3ccccn3)n[nH]2)cc1,-0.23,-4,13,i,-0.043,85*
CCOC(=O)C1=C(C)NC(=O)NC1c1cn(-c2ccccc2)nc1-c1cccs1 (stereo not given),-0.79,-5,0,i,-1.6,18
CCC1Oc2ccc(C)cc2N(CC(=O)N(Cc2cccnc2)Cc2ccc(C)o2)C1=O (stereo not given),4.4*,-6,3,i,-1.5,19
Cc1ccccc1OCCSc1nc2ccccc2[nH]1,·,·,·,i,·,·
O=C(NC1(O)C(=O)c2ccccc2C1=O)c1ccccc1,0.61,73*,6,i,-0.014,-18
COc1ccc(C2Nc3ccccc3C(=O)N2Cc2ccccc2)cc1CN1C(=O)c2ccccc2C1=O (stereo not given),·,·,·,i,·,·
CCOC(=O)c1cnc(-n2nc(C)cc2C)nc1NCCO,·,·,0,·,·,·
O=S(=O)(NC1CCc2ccccc21)c1ccc(S(=O)(=O)N2CCCC2)cc1 (stereo not given),-0.7,92*,-6,i,-0.0084,8
CC1CCCCC1NS(=O)(=O)c1ccc(S(=O)(=O)N2CCCC2)cc1 (stereo not given),-0.42,-3,2,i,-1.4,6
Cc1ccc(S(=O)(=O)c2nc(Nc3nccs3)sc2Cl)cc1,-0.077,0,-5,i,0.39,98*
Cc1cc(C)c2c(N)c3ccccc3nc2n1,·,·,52*,·,·,·
Cc1cc(C)c2ccc(N)nc2c1O,0.32,27,96*,i,-0.035,39
O=C(Nc1ccc2nc(-c3ccccc3)[nH]c2c1)c1ccco1,·,·,13,·,·,·
Nc1nc2ccc(C(=O)O)cc2s1,·,·,·,i,·,·
C=CCn1cnc2c(c1=O)c1nc3ccccc3nc1n2/N=C/c1cccc(OC)c1OC,4.8*,-4,·,i,-1.4,21
COc1ccc(-c2nnc(SCC(=O)Nc3ccccc3OC)o2)cc1,-0.37,-5,·,i,-0.07,4
CC1=CC(C)(C)N2C(=O)C3(SCC(=O)N3c3ccc(O)cc3)c3cc(C)cc1c32 (stereo not given),-1.2,-1,4,i,0.55,87*
O=C(Cc1ccc(Br)cc1)c1ccc(O)cc1O,-0.72,-2,59*,i,-0.31,95*
Brc1cccc(C2CC(c3ccccc3)n3nnnc3N2)c1 (stereo not given),-0.27,1,14,i,-0.55,63*
CCNC1CCCc2c1[nH]c1ccc(C)cc21 (stereo not given),·,·,·,i,·,·
SMILES,M1 agonist,Hsp90 block,E coli WT exp,BAP1 inh,M1 antagonist,tolC growth inh
Cc1cc(C(=O)OCc2nnc(-c3ccccc3)o2)c(C)n1-c1ccccc1,-2.1,·,-15,·,-0.24,63*
O=C(c1ccccc1)c1ccc(Br)c([N+](=O)[O-])c1,·,·,·,i,·,·
O=C(c1cccnc1)N1CCCc2ccccc21,-3*,0,-3,i,0.028,-10
CC(C)CNC(=O)C1CC(=O)OC12CCCCC2 (stereo not given),0.92,-1,1,i,2.1*,-3
C/C(Cl)=C\Cn1c(NCCc2ccccc2)nc2c1c(=O)n(C)c(=O)n2C,1.1,-7,-8,i,0.13,-21
Cc1ccc(S(=O)(=O)N(Cc2ccc(F)cc2)Cc2ccco2)cc1,-0.054,-6,0,i,-0.48,66*
Clc1ccccc1OCc1nnc(-c2ccccc2Br)o1,-0.26,-5,-2,·,-0.63,72*
COc1ccccc1NC(=O)N1CCCC(c2nc3c(nnn3Cc3ccc(C)cc3)c(=O)[nH]2)C1 (stereo not given),1.1,·,0,·,0.13,14
CC1=Nc2cc(C)c(C)cc2NC(=O)C1,·,·,·,i,·,·
O=C(NCc1ccccn1)c1ccc(Cn2cc(Br)cn2)o1,0.059,-13,4,i,2.3*,-4
O=C(C1CCCCC1)N1CCC(c2nc3c(nnn3Cc3c(F)cccc3Cl)c(=O)[nH]2)CC1,-1.2,1,·,i,-0.28,89*
CCOc1ccccc1C(=O)Nc1ccc(S(=O)(=O)N2CCCCC2C)cc1 (stereo not given),·,·,·,i,·,·
c1csc(-c2noc(COc3ccc4c(c3)CCCC4)n2)c1,-0.73,-5,5,·,-0.54,61*
CCn1c2ccccc2c2cc(NC(=O)c3ccco3)ccc21,-0.086,-13,-6,i,0.99,87*
CC(C)OC(=O)CNc1n[nH]c(=O)[nH]c1=O,·,·,·,i,·,·
Cc1nc2ccccc2n1S(=O)(=O)c1ccc(S(=O)(=O)N2CCCCCC2)cc1,-1.1,-1,3,i,1.9,-23
O=C(c1ccc(COc2ccc3c(c2)CCC3)o1)N1CCN(c2ccccc2)CC1,-0.83,-19,·,·,-0.43,67*
N#Cc1c(NC(=O)CSc2ncnc3c2cnn3-c2ccccc2Cl)sc2c1CCCC2,-0.35,-5,-13,+,-0.057,23
Cc1nn(C(=O)c2ccco2)c(-c2ccccc2)c1Sc1ccccc1,·,·,·,i,·,·
Cc1ccc(-c2nc3cccnc3o2)cc1NC(=O)COc1ccc2ccccc2c1,·,·,·,i,·,·
O=C(Nc1ccc(Cl)cc1)N(Cc1cccs1)Cc1cccs1,-0.36,·,-24,·,0.32,95*
COc1ccc(C)cc1NC(=O)C1CCN(S(=O)(=O)c2cccc3cccnc23)CC1,-0.011,1,4,i,-0.21,8
CC(=O)Oc1cc2c(C(=O)NCc3ccncc3)c(C)oc2c2ccccc12,6.1*,2,·,i,2*,3
Cc1nc2cc(N=Cc3ccc(Br)cc3)ccc2n1C,·,·,·,i,·,·
CCOC(=O)CS(=O)(=O)c1nc(-c2ccc(F)cc2)cc(C(F)(F)F)n1,4.4*,3,4,i,0.051,18
COc1cccc(C2CC(=O)N3CN(c4cccc(Cl)c4C)CSC3=C2C#N)c1OC (stereo not given),-0.65,-3,13,i,0.88,5
CSc1nc(-c2ccccc2)nc(N2CCCC2)c1C(C)=O,-0.024,1,-1,i,0.45,75*
CCOC(=O)/C(C#N)=C1/C=C(C)NC(c2ccccc2O)=N1,16*,-2,2,i,-7.1*,58
CN(C)S(=O)(=O)c1ccc(C(=O)N2CC(=O)Nc3ccc(Cl)cc3C2c2ccccc2)cc1 (stereo not given),·,·,·,i,·,·

# High-throughput results deposited in PubChem by several laboratories.
